Measurements as given in article PMC3878182 (Xenobiotica; the fate of foreign compounds in biological …, 2013).

Tests used:
liver tissue slices [1] = assay: Liver slice viability; type: cell-based, Sprague-Dawley rats
Summary of the method: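 Liver slices came from adult rats, either naive or pretreated with PB or DEX, taken 24 h after the last dose into cold Krebs-Henseleit buffer, pH 7.5. Two slices per vial in 2 mL buffer received test compound (final 5 μM) or DMSO, 2 h, 37 °C, 5 % CO2/95 % air. LDH in medium and homogenate gave % release = A1×D1/(A1×D1+A2×D2); viable was <30 %.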

[2] = test system: hippocampal slice cultures; assay: Propidium iodide; type: cell-based, Sprague Dawley rats (PND4 pups)
[3] = test system: hippocampal slice cultures; assay: LDH release in hippocampal slice cultures; type: cell-based, Sprague Dawley rats (PND4 pups); conditions: PCB 136 ≤ 5 μM for 14 d
Summary of the method: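 Hippocampi from PND4 pups of timed-pregnant Sprague Dawley rats were cultured as slices. From 5 DIV, racemic test compound or vehicle (0.1 % DMSO) was added to 1 mL medium, renewed every 2 days for 14 days. LDH release was measured with a membrane-integrity fluorescence kit. Mean ± SEM, n = 2 wells per group.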

liver tissue slices [4] = assay: PCB 136 levels and partitioning in liver tissue slice incubations; type: in vitro ADME, Sprague-Dawley rats
Summary of the method: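 Two liver slices were placed in 2 mL K-H buffer and given test compound (final 5 μM; 10 nmol per incubation; DMSO) for 2 h at 37 °C, 5% CO2/95% air. Slices were washed in cold buffer and homogenized. Medium and homogenate were quantified by GC-63Ni-μECD (DB1-MS column); calibration was linear over 1–1000 ng/mL. Slice levels are per mg protein and as % of dose. n=2 or 3 animals, triplicate incubations, mean ± SD.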

liver tissue slices [5] = assay: Formation of hydroxylated PCB 136 metabolites in liver tissue slices; type: in vitro ADME, Sprague-Dawley rats; conditions: for ΣOH-PCB as percent of PCB 136: PCB 136 5 μM (10 nmol), 2 h, slices plus medium
[6] = test system: hippocampal tissue slices; assay: PCB 136 levels in hippocampal tissue slice cultures relative to medium; type: in vitro ADME, Sprague Dawley rats (PND4 pups); conditions: for Medium-to-tissue slice ratio of PCB 136: day 14
Summary of the method: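 Hippocampi from PND4 rat pups were cultured as slices. From 5 DIV, racemic test compound (5 μM; vehicle 0.1% DMSO) was added to 1 mL medium per well, renewed every 2 days for 14 days. Medium from each change and slices at day 14 were stored at −20 °C and analysed. The medium-to-slice ratio was taken at day 14.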

ryanodine receptor (RyR) = conditions: ref Pessah et al., 2006; cited from earlier work
[7] = Effect of inducer treatment on body and liver weights of rats; type: in vivo, Sprague-Dawley rats; conditions: i.p. inducer treatment
CYP3A2 = assay: Hepatic P450 transcript levels; type: in vivo, Sprague-Dawley rats; conditions: liver slices from male rats
CYP1A2 = assay: Hepatic P450 transcript levels; type: in vivo, Sprague-Dawley rats; conditions: liver slices from male rats
[8] = DEX-treated female rats, PCB 136 5 μM (10 nmol), 2 h, 37°C
[9] = DEX-treated male rats, PCB 136 5 μM (10 nmol), 2 h, 37°C
[10] = PB-treated female rats, PCB 136 5 μM (10 nmol), 2 h, 37°C
[11] = PB-treated male rats, PCB 136 5 μM (10 nmol), 2 h, 37°C
[12] = naïve control (CTL) female rats, PCB 136 5 μM (10 nmol), 2 h, 37°C
[13] = naïve control (CTL) male rats, PCB 136 5 μM (10 nmol), 2 h, 37°C

Clc1ccc(Cl)c(-c2c(Cl)ccc(Cl)c2Cl)c1Cl [PCB 136, 2,2′,3,3′,6,6′-hexachlorobiphenyl]
Acute toxicity to liver slices (liver tissue slices [1]; 2 h incubation with PCB 136 at 5 μM): not acutely toxic
LDH release to the medium (liver tissue slices [1]; all slices used in the PCB 136 metabolism experiments, 2 h incubation): 13.2 ± 6.6%
LDH release (liver tissue slices [1]; slices treated with PCB 136 5 μM, 2 h): 13.1 ± 6.6%
PI uptake (confocal images) ([2]; PCB 136 at 5 μM for 14 days vs vehicle): no significant differences
PI uptake ([2]; racemic PCB 136 at 5 or 10 μM, 3 d exposure from 5 DIV, vs vehicle): had no significant effect on PI uptake
LDH release relative to vehicle controls [3]: did not significantly alter LDH release
PCB 136 in medium (liver tissue slices [4]; [8]): 6.7 ± 0.7 nmol
PCB 136 in tissue slices (liver tissue slices [4]; [8]): 2.1 ± 0.3 nmol
PCB 136 in tissue slices (liver tissue slices [4]; DEX-treated female rats, PCB 136 5 μM, 2 h): 42 ± 14 ng/mg protein
PCB 136 in medium (liver tissue slices [4]; [9]): 5.7 ± 0.3 nmol
PCB 136 in tissue slices (liver tissue slices [4]; [9]): 1.8 ± 0.4 nmol
PCB 136 in tissue slices (liver tissue slices [4]; DEX-treated male rats, PCB 136 5 μM, 2 h): 27 ± 7 ng/mg protein
PCB 136 in medium (liver tissue slices [4]; [10]): 9.5 ± 0.5 nmol
PCB 136 in tissue slices (liver tissue slices [4]; [10]): 2.5 ± 0.4 nmol
PCB 136 in tissue slices (liver tissue slices [4]; PB-treated female rats, PCB 136 5 μM, 2 h): 53 ± 10 ng/mg protein
PCB 136 in medium (liver tissue slices [4]; [11]): 8.6 ± 0.4 nmol
PCB 136 in tissue slices (liver tissue slices [4]; [11]): 1.3 ± 0.3 nmol
PCB 136 in tissue slices (liver tissue slices [4]; PB-treated male rats, PCB 136 5 μM, 2 h): 21 ± 6 ng/mg protein
Percent of total PCB 136 associated with liver tissue slices (liver tissue slices [4]; both sexes, all treatment groups): 13–25%
PCB 136 in tissue slices as percent of total PCB 136 dose added (liver tissue slices [4]; female liver slices, 2 h): 21–25%
PCB 136 in tissue slices as percent of total PCB 136 dose (liver tissue slices [4]; male liver slices, 2 h): 13–23%
PCB 136 in medium (liver tissue slices [4]; [12]): 8.5 ± 0.1 nmol
PCB 136 in tissue slices (liver tissue slices [4]; [12]): 2.4 ± 0.5 nmol
PCB 136 in tissue slices (liver tissue slices [4]; naïve control (CTL) female rats, PCB 136 5 μM, 2 h): 45 ± 15 ng/mg protein
PCB 136 in medium (liver tissue slices [4]; [13]): 6.3 ± 0.3 nmol
PCB 136 in tissue slices (liver tissue slices [4]; [13]): 2.3 ± 0.1 nmol
PCB 136 in tissue slices (liver tissue slices [4]; naïve control (CTL) male rats, PCB 136 5 μM, 2 h): 33 ± 5 ng/mg protein
ΣOH-PCB as percent of PCB 136 (liver tissue slices [5]; DEX-treated female rats): 2.7 ± 1.3%
ΣOH-PCB as percent of PCB 136 (liver tissue slices [5]; PB-treated female rats): 5.3 ± 1.1%
ΣOH-PCB as percent of PCB 136 (liver tissue slices [5]; PB-treated male rats): 11 ± 2.7%
Percent of total PCB 136 metabolized to OH-PCBs (liver tissue slices [5]; liver slices from female rats, within 2 h): ≤ 5%
Percent of total PCB converted to OH-PCBs (liver tissue slices [5]; liver slices from male rats): at least 11%
ΣOH-PCB as percent of PCB 136 (liver tissue slices [5]; naïve control (CTL) male rats): 1.1 ± 0.4%
PCB 136 in slices as percent of the PCB 136 (1.8 μg) added on day 12 ([6]; female pups): 1.5 ± 0.8%
Average PCB 136 amount associated with the tissue slices ([6]; female pups, after 14 days): 27 ± 15 ng
Medium-to-tissue slice ratio of PCB 136 ([6]; female pups): 24 ± 8
PCB 136 in slices as percent of total PCB dose added ([6]; female pups, total dose 12.6 μg): 0.2%
PCB 136 in slices as percent of the PCB 136 (1.8 μg) added on day 12 ([6]; male pups): 1.8 ± 0.3%
PCB 136 amount associated with tissue slices ([6]; male pups, after 14 days): 32 ± 6 ng
Medium-to-tissue slice ratio of PCB 136 ([6]; male pups): 26 ± 10
PCB 136 in slices as percent of total PCB dose ([6]; male pups, total dose 12.6 μg): 0.3%
Average PCB 136 concentration in the incubation medium ([6]; slice cultures from female pups, 5 μM racemic PCB 136, 14 days): 830 ± 80 ng/mL
Average PCB 136 levels in the incubation medium ([6]; slice cultures from male pups, 5 μM racemic PCB 136, 14 days): 570 ± 220 ng/mL
RyR activity / sensitization (ryanodine receptor (RyR)): RyR active

CCC1(c2ccccc2)C(=O)NC(=O)NC1=O [Phenobarbital (PB), phenobarbital]
Liver weight ([7]; female rats): 10.1 ± 0.4 g
Liver-to-final body weight ratio ([7]; female rats): 4.5 ± 0.2
Percent change in body weight ([7]; female rats): 5.5 ± 1.3%
Liver weight ([7]; male rats): 16.0 ± 2.0 g
Liver-to-final body weight ratio ([7]; male rats): 5.3 ± 0.9
Percent change in body weight ([7]; male rats): −2.0 ± 7.0%
CYP3A2 transcript level vs CTL (CYP3A2): significantly induced by DEX but not PB
CYP1A2 transcript level vs CTL (CYP1A2): not changed
